Test results taken from ChEMBL document CHEMBL2384911 (Bioorg Med Chem, 2013).
pIC50: −log10 of the molar value. Calls of active or inactive are those of the source. The calls are words filed in the database; no cut-off is given here.

Columns and labels:
[1] = target: Bcr/Abl fusion protein (Homo sapiens) (UniProt P00519+P11274); test: Inhibition of human BCR-ABL1 autophosphorylation expressed in mouse BA/F3 cells at < 3000 nM by ELISA; type: cell-based; conditions: BaF3
[2] = tested on: Mast/stem cell growth factor receptor Kit (Homo sapiens), P10721 [K642E]; test: Inhibition of KIT K642E mutant autophosphorylation (unknown origin) expressed in human GIST882 cells at < 3000 nM by ELISA; type: cell-based
Mast/stem cell growth factor receptor Kit (Homo sapiens), P10721 [K642E], sequence (P10721 whole entry K642E): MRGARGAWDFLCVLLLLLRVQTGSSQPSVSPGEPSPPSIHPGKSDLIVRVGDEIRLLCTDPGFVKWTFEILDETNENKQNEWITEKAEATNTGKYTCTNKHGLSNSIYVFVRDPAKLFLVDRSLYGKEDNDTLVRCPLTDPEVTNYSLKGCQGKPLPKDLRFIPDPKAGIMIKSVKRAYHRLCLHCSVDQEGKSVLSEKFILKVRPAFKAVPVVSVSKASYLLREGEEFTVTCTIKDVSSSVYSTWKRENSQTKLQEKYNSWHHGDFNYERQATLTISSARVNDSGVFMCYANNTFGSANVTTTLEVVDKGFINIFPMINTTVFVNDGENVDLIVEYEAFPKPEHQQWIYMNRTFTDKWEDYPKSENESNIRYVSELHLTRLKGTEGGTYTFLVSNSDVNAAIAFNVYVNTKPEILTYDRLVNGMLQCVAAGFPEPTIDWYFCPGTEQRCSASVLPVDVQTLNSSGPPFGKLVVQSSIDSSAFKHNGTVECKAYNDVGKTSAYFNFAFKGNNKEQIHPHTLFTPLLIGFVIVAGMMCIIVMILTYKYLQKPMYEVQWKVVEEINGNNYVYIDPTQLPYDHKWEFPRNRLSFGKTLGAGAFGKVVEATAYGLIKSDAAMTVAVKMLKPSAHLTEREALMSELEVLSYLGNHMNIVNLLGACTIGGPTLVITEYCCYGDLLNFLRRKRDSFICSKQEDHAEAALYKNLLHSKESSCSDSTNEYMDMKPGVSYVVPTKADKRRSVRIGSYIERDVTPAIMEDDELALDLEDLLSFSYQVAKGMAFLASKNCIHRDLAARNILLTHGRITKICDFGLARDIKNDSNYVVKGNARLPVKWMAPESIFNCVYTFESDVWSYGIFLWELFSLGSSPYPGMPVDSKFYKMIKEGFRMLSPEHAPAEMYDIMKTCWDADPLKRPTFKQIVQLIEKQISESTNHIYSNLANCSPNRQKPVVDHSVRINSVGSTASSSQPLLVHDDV

in vivo = conditions: Sprague-Dawley, rat, plasma, iv, 1 mg/kg
Rattus norvegicus = test: AUC (0 to 48 hrs) in Sprague-Dawley rat assessed as N-[4-Methyl-3-[[4-(3-pyridinyl)-2-pyrimidinyl]amino]-phenyl]-4-(1-piperazinylmethyl)benzamide at 1 mg/kg, iv administered as bolus dose; type: ADME, organism-based, Plasma; design: time < 48 hr, dose 1 mg/kg, route intravenous; conditions: in vivo
Outline: (§1)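 Single IV bolus into femoral vein, 1 mg/kg in 0.5 mL/kg vehicle (30% NMP, 70% PEG200). Serial blood samples taken from femoral artery for up to 48 h, stored at −20 °C. Proteins precipitated with CH3CN containing internal standard, then LC/MS/MS with ESI; LLOQ 0.4 ng mL. Parameters from non-compartmental analysis.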

Liver microsomes [3] = test: Metabolic stability in human liver microsomes assessed as compound remaining by capillary-HPLC/MS analysis; type: ADME, Microsome
Outline: (§2)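 Parent compound added from 2 mM DMSO stock to liver microsomes (20 mg protein/mL) in 100 mM phosphate buffer pH 7.4 with alamethicin and UDPGA. Pre-incubated 3 min at 37 °C, started with NADPH-regenerating system, run up to 60 min at 37 °C. Stopped with ice-cold CH3CN, centrifuged, diluted, analysed by capillary-HPLC/MS; peak areas not corrected for response factors.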

Liver microsomes [4] = test: Metabolic stability in rat liver microsomes assessed as compound remaining by capillary-HPLC/MS analysis; type: ADME, Microsome; outline: as §2
[5] = AUC (0 to 48 hrs) in Sprague-Dawley rat at 1 mg/kg, iv administered as bolus dose; type: ADME, organism-based; design: time < 48 hr, dose 1 mg/kg, route intravenous; conditions: plasma; outline: as §1
[6] = target: Mast/stem cell growth factor receptor Kit (Homo sapiens, UniProt P10721, K642E); test: Inhibition of KIT K642E mutant autophosphorylation (unknown origin) expressed in human GIST882 cells by ELISA; type: cell-based
Mast/stem cell growth factor receptor Kit, sequence (P10721 26-976 K642E limits assumed): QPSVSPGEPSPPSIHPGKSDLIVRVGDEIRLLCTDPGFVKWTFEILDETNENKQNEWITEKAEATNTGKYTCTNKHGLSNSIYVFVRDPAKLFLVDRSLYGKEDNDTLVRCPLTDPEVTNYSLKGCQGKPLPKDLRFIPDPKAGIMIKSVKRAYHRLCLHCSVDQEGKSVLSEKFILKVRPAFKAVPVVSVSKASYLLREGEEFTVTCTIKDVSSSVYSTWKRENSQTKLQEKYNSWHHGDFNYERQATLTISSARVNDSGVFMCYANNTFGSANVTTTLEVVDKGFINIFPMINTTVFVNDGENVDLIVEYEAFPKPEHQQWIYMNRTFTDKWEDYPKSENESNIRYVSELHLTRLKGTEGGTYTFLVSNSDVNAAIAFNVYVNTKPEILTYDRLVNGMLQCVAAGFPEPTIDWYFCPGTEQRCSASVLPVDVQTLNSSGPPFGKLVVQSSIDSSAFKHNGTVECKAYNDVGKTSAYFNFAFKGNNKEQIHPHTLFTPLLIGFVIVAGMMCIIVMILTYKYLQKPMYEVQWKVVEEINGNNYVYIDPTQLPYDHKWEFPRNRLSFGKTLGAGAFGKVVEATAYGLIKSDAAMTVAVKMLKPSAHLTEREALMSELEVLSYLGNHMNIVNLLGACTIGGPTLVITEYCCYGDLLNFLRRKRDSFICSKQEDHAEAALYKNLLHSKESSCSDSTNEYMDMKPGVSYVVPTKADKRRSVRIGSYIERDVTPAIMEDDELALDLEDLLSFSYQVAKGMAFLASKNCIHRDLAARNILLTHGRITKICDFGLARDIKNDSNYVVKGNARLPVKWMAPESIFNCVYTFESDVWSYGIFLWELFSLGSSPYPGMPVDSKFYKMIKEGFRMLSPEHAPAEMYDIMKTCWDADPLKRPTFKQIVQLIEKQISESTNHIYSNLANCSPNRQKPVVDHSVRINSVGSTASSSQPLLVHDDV

Bcr/Abl fusion protein [7] = target: T1, Bcr/Abl fusion protein (Homo sapiens, UniProt P00519); test: Inhibition of human BCR-ABL1 (unknown origin) expressed in mouse 32D cells; type: cell-based
T1 sequence (P00519 whole entry, the tested form may be a part): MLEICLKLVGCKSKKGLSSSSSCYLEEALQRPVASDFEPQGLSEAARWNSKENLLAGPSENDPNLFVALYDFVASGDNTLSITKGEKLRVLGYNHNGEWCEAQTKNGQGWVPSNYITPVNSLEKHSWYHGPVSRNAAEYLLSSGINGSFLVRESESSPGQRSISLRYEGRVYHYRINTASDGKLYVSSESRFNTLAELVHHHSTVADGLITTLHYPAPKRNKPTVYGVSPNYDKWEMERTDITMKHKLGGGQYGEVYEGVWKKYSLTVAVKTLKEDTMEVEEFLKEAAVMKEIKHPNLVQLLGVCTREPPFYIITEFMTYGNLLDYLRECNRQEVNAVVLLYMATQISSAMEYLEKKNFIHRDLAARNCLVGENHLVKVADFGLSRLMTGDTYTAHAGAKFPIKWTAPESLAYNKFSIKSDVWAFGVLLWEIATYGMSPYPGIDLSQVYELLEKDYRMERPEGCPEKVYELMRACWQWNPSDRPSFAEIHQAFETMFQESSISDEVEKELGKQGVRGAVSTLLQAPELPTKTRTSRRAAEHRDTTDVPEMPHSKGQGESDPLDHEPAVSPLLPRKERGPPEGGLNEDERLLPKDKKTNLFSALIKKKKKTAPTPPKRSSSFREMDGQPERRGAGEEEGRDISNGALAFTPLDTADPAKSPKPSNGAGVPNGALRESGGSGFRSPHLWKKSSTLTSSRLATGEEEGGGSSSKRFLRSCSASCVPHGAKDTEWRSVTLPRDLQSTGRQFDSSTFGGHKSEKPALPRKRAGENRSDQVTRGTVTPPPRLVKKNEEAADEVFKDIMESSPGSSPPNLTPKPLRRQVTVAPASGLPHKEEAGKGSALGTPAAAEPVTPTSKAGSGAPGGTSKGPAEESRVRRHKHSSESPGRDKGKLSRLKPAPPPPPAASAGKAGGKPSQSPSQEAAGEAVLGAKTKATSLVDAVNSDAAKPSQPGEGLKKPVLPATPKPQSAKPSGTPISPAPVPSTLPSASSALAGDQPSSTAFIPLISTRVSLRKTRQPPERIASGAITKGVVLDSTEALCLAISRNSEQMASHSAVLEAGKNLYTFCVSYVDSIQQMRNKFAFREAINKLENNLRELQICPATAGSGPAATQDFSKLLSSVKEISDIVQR
T1 sequence (P11274 whole entry, further chain, the tested form may be a part): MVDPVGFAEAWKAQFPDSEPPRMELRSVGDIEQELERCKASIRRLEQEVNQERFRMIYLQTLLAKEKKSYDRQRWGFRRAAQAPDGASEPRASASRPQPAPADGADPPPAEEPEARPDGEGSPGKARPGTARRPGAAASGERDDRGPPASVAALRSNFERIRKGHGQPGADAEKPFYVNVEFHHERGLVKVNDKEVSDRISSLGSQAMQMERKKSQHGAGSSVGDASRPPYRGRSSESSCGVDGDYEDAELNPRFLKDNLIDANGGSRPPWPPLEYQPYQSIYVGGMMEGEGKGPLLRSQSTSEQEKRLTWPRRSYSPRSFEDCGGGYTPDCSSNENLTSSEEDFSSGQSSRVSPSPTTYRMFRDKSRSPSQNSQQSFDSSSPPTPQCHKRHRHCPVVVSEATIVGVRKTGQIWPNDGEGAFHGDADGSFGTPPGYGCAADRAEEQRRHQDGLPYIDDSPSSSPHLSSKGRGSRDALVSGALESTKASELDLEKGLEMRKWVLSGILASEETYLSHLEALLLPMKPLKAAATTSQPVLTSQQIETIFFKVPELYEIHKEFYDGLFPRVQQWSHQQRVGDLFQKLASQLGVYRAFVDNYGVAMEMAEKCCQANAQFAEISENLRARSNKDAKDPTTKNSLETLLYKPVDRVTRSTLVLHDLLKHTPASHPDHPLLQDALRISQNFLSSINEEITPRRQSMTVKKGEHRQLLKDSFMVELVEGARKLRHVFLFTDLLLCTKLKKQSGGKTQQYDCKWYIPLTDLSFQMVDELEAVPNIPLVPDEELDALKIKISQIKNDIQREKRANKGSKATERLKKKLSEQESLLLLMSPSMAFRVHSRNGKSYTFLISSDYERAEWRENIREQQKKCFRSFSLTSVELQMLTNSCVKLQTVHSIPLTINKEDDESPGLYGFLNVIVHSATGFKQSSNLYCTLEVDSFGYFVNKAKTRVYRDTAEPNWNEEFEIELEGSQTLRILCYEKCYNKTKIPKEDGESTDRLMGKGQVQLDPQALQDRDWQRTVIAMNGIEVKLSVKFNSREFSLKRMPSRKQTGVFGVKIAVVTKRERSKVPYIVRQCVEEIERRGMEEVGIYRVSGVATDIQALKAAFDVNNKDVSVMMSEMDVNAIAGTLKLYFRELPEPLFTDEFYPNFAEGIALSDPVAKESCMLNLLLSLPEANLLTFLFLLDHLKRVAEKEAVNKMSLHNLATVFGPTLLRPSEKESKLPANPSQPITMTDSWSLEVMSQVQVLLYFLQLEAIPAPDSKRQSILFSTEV

Bcr/Abl fusion protein [8] = target: T1, Bcr/Abl fusion protein; test: Inhibition of human BCR-ABL1 expressed in mouse BA/F3 cells assessed as cell growth inhibition by ATP-depletion assay; type: cell-based, BaF3
Bcr/Abl fusion protein [9] = target: T1, Bcr/Abl fusion protein; test: Inhibition of human BCR-ABL1 autophosphorylation expressed in mouse BA/F3 cells by ELISA; type: cell-based, BaF3

Bcr/Abl fusion protein (Homo sapiens), sequence (P00519 whole entry, looked up, the tested form may be a part): as the sequence (P00519 whole entry, the tested form may be a part) above
Bcr/Abl fusion protein (Homo sapiens), sequence (P11274 whole entry, looked up, the tested form may be a part): as the sequence (P11274 whole entry, further chain, the tested form may be a part) above

Compound	inhibition [1]	inhibition [2]	AUC (in vivo) [µM·h]	AUC (Rattus norvegicus) [µM·h]	Stability (Liver microsomes [3]) [%]	Stability (Liver microsomes [4]) [%]	AUC(0-t) at 48 h [5] [µM·h]	other results
Cc1ccc(NC(=O)c2ccc(CN3CCN(C=O)CC3)cc2)cc1Nc1nccc(-c2cccnc2)n1	inactive	inactive	–	–	–	–	–	–
Cc1ccc(NC(=O)c2ccc(CN3CCN(C)CC3)cc2)cc1Nc1nccc(-c2cccnc2)n1 [IMATINIB]	–	–	1.97	0.0339	67.3	77.2	1.42	–
[2H]C([2H])([2H])N1CCN(Cc2ccc(C(=O)Nc3ccc(C)c(Nc4nccc(-c5cccnc5)n4)c3)cc2)CC1	–	–	1.85	0.011	81.9	80.9	1.15	–
Cc1ccc(NC(=O)c2ccc(CN3CCNCC3)cc2)cc1Nc1nccc(-c2cccnc2)n1	–	–	–	–	–	–	–	pIC50 [6]: 6.47; pIC50 (Bcr/Abl fusion protein [7]): 6.29; pIC50 (Bcr/Abl fusion protein [8]): 5.81; pIC50 (Bcr/Abl fusion protein [9]): 5.65

More lines, main results first:

inhibition [1]	inhibition [2]	Compound	AUC (in vivo) [µM·h]	AUC (Rattus norvegicus) [µM·h]	Stability (Liver microsomes [3]) [%]	Stability (Liver microsomes [4]) [%]	AUC(0-t) at 48 h [5] [µM·h]	other results
inactive	inactive	CC(=O)N1CCN(Cc2ccc(C(=O)Nc3ccc(C)c(Nc4nccc(-c5cccnc5)n4)c3)cc2)CC1	–	–	–	–	–	–
inactive	inactive	Cc1ccc(NC(=O)c2ccc(CN3CCN(C)C(=O)C3)cc2)cc1Nc1nccc(-c2cccnc2)n1	–	–	–	–	–	–
